Test results from ChEMBL document CHEMBL4619723, “New CDK8 inhibitors as potential anti-leukemic agents - Design, synthesis and biological evaluation” (Bioorg Med Chem, 2020).

Tests used:
[1] = Selectivity ratio of EC50 for rat NRK cells to EC50 for human MV4-11 cells; type: toxicity; details: NRK cells versus MV4-11 cells, read-out: Ratio EC50
[2] = target: G protein-coupled receptor kinase 4 (Homo sapiens) (UniProt P32298); test: Inhibition of biotinylated ligand binding to wild-type human full length GRK4 (M1 to C578 residues) expressed in bacterial expression system at 50 nM measured after 1 hr by kinomescan assay relative to control
Outline: (§1)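 Kinase-tagged T7 phage was grown in an E. coli BL21-derived host at 32 °C until lysis, and the lysate was clarified. Kinase was bound to streptavidin beads carrying a biotinylated ligand, with test compound at 50 nM (final DMSO), in binding buffer for 1 h at rt. Bound kinase was eluted and quantified by qPCR. Result is POC relative to the DMSO (100%) and control-compound (0%) references.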

[3] = Selectivity ratio of EC50 for rat H9c2 cells to EC50 for human MOLM13 cells; type: toxicity; details: H9c2 cells versus MOLM13 cells, read-out: Ratio EC50
[4] = Selectivity ratio of EC50 for rat NRK cells to EC50 for human MOLM13 cells; type: toxicity; details: NRK cells versus MOLM13 cells, read-out: Ratio EC50
[5] = target: Mitogen-activated protein kinase 13 (Homo sapiens) (UniProt O15264); test: Inhibition of biotinylated ligand binding to wild-type human full length p38-delta (M1 to L365 residues) expressed in bacterial expression system at 50 nM measured after 1 hr by kinomescan assay relative to control; outline: as §1
[6] = target: Protein kinase C theta type (Homo sapiens) (UniProt Q04759); test: Inhibition of biotinylated ligand binding to wild-type human partial length PRKCQ (L350 to S706 residues) expressed in bacterial expression system at 50 nM measured after 1 hr by kinomescan assay relative to control; outline: as §1
[7] = target: Rho-associated protein kinase 1 (Homo sapiens) (UniProt Q13464); test: Inhibition of biotinylated ligand binding to wild-type human partial length ROCK1 (M1 to R415 residues) expressed in mammalian expression system at 50 nM measured after 1 hr by kinomescan assay relative to control
Sequence of Rho-associated protein kinase 1 (Homo sapiens) (Q13464 2-1354 limits assumed): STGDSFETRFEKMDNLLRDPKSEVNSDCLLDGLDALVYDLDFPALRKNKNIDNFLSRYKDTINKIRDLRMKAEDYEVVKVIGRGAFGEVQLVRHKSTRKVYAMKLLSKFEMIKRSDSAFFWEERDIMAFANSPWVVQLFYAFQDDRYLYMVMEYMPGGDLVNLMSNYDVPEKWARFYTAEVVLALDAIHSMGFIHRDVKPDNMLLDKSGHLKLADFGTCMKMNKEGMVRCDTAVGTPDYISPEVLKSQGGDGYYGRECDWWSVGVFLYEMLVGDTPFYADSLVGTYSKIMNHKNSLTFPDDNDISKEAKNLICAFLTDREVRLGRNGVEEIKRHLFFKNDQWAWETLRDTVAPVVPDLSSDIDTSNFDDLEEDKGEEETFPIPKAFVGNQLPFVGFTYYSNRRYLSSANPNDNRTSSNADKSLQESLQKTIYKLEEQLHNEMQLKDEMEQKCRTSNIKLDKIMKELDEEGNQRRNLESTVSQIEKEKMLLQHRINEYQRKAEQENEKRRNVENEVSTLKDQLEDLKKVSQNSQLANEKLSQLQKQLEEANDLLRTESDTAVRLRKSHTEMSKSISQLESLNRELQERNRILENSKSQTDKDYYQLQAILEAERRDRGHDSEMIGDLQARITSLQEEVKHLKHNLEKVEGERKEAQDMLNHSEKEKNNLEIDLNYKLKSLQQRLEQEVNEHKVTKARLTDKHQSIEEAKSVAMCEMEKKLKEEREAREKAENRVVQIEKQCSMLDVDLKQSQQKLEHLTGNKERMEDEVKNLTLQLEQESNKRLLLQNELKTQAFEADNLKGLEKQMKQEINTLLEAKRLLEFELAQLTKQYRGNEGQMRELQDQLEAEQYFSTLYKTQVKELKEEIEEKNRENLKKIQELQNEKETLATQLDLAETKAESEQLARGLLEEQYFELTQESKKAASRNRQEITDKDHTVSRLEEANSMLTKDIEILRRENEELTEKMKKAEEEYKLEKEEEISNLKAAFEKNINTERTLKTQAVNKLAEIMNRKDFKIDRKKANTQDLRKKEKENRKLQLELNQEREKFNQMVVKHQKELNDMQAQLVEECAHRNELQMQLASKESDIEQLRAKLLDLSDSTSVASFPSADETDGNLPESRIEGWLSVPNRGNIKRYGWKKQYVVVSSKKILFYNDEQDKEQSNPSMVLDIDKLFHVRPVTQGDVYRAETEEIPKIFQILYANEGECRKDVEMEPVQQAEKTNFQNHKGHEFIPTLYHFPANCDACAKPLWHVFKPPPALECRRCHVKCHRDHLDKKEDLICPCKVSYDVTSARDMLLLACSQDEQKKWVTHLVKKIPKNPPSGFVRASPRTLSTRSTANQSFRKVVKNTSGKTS
Outline: (§2)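 Competition binding: kinase was bound to streptavidin beads carrying a biotinylated ligand, with test compound at 50 nM, in 20% SeaBlock, 0.17x PBS, 0.05% Tween 20 and 6 mM DTT for 1 h at rt with shaking. After washing, kinase was eluted with 0.5 μM free ligand and quantified by qPCR. Result is POC relative to the DMSO (100%) and control-compound (0%) references.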

[8] = target: Non-receptor tyrosine-protein kinase TNK1 (Homo sapiens) (UniProt Q13470); test: Inhibition of biotinylated ligand binding to wild-type human full length TNK1 (M1 to P661 residues) expressed in bacterial expression system at 50 nM measured after 1 hr by kinomescan assay relative to control; outline: as §1
Sequence of Non-receptor tyrosine-protein kinase TNK1 (Homo sapiens) (Q13470 whole entry, the tested form may be a part): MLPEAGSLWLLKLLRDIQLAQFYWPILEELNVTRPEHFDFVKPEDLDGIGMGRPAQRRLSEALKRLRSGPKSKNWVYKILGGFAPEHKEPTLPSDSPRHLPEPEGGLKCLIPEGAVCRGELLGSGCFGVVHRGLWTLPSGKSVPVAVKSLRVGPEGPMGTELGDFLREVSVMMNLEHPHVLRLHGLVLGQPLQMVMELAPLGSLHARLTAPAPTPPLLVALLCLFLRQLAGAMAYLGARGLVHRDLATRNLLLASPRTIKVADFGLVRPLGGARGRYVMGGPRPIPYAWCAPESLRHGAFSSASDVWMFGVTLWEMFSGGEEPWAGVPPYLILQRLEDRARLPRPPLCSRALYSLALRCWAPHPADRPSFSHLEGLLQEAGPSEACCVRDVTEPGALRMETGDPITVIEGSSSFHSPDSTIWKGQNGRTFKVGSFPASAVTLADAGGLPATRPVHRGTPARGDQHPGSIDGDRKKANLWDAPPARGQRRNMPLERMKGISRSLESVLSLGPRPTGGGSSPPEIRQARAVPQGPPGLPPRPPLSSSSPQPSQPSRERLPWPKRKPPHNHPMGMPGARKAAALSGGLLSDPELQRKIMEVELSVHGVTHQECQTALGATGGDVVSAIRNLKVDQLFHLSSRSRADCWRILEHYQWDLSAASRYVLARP

[9] = target: Mitogen-activated protein kinase kinase kinase 2 (Homo sapiens) (UniProt Q9Y2U5); test: Inhibition of biotinylated ligand binding to wild-type human partial length MAP3K2 (S315 to H619 residues) expressed in mammalian expression system at 50 nM measured after 1 hr by kinomescan assay relative to control; outline: as §2
[10] = target: Serine/threonine-protein kinase RIO1 (Homo sapiens) (UniProt Q9BRS2); test: Inhibition of biotinylated ligand binding to wild-type human full length RIOK1 (M1 to K568 residues) expressed in bacterial expression system at 50 nM measured after 1 hr by kinomescan assay relative to control; outline: as §1
[11] = target: Phosphatidylinositol 4-phosphate 5-kinase type-1 alpha (Homo sapiens) (UniProt Q99755); test: Inhibition of biotinylated ligand binding to wild-type human full length PIP5K1A (M1 to H562 residues) expressed in bacterial expression system at 50 nM measured after 1 hr by kinomescan assay relative to control; outline: as §1
Sequence of Phosphatidylinositol 4-phosphate 5-kinase type-1 alpha (Homo sapiens) (Q99755 whole entry, the tested form may be a part): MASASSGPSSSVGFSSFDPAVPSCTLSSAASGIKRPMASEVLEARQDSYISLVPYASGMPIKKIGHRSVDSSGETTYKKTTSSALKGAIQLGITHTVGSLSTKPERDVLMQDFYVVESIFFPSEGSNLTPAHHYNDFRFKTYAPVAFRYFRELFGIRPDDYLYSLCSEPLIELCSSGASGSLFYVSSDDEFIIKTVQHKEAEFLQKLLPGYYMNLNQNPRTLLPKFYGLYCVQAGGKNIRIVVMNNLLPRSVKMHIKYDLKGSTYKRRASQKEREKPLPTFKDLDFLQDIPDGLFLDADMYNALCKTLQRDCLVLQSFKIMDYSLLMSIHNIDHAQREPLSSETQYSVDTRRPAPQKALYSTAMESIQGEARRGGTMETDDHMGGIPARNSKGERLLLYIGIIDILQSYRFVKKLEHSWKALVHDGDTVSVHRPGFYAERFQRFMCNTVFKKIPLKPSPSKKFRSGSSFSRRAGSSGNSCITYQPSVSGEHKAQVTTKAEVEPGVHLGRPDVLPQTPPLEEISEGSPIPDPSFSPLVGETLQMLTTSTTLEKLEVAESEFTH

[12] = Selectivity ratio of EC50 for rat NRK cells to EC50 for human OCI-AML3 cells; type: toxicity; details: NRK cells versus OCI-AML3 cells, read-out: Ratio EC50
[13] = target: cAMP-dependent protein kinase catalytic subunit alpha (Homo sapiens) (UniProt P17612); test: Inhibition of biotinylated ligand binding to wild-type human partial length PKAC-alpha (G10 to F351 residues) expressed in bacterial expression system at 50 nM measured after 1 hr by kinomescan assay relative to control
[14] = tested on: MV4-11; test: cells; details: Homo sapiens, MV4-11, 48 h
[15] = tested on: MOLM-13; test: cells; details: Homo sapiens, MOLM-13, 48 h
[16] = target: Rho-associated protein kinase 2 (Homo sapiens) (UniProt O75116); test: Inhibition of biotinylated ligand binding to wild-type human partial length ROCK2 (M1 to T431 residues) expressed in mammalian expression system at 50 nM measured after 1 hr by kinomescan assay relative to control; outline: as §2
Sequence of Rho-associated protein kinase 2 (Homo sapiens) (O75116 whole entry, looked up, the tested form may be a part): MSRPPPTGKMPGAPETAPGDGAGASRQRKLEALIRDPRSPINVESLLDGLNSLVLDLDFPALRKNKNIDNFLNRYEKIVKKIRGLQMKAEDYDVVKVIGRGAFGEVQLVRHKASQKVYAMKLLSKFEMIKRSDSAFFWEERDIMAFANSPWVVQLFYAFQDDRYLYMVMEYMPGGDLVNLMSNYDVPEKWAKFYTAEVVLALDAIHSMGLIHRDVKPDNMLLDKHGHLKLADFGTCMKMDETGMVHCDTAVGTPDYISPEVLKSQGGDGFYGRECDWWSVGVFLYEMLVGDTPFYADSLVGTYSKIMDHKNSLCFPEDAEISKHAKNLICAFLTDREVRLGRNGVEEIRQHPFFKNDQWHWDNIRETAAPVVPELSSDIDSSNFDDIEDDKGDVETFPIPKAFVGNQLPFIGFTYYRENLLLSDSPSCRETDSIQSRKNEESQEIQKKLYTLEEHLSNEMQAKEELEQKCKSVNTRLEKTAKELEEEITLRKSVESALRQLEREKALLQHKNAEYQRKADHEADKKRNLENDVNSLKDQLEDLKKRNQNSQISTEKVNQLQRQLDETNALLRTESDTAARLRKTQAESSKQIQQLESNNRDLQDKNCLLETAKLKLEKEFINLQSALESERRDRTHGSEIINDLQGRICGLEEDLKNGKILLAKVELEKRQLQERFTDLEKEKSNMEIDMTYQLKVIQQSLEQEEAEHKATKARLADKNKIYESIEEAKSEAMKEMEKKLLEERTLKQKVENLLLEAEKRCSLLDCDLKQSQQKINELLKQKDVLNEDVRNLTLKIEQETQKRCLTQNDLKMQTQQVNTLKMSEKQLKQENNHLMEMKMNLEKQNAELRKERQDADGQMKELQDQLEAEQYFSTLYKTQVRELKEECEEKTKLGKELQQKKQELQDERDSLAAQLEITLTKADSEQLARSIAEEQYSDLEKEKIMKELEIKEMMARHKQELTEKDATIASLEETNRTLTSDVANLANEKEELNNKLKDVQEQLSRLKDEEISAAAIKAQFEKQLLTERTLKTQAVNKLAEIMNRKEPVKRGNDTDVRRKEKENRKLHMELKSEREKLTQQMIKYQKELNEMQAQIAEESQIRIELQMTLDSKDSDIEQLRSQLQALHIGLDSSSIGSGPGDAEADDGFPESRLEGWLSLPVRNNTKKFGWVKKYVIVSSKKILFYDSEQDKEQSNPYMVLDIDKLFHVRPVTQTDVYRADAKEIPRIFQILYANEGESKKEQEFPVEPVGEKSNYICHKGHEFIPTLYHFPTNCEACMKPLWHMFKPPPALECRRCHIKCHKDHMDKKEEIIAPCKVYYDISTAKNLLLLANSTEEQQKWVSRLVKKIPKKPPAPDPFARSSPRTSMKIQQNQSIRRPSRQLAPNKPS

[17] = target: Serine/threonine-protein kinase haspin (Homo sapiens) (UniProt Q8TF76); test: Inhibition of biotinylated ligand binding to wild-type human partial length HASPIN (I452 to K798 residues) expressed in mammalian expression system at 50 nM measured after 1 hr by kinomescan assay relative to control
[18] = target: NUAK family SNF1-like kinase 2 (Homo sapiens) (UniProt Q9H093); test: Inhibition of biotinylated ligand binding to wild-type human partial length SNARK (P22 to A333 residues) expressed in mammalian expression system at 50 nM measured after 1 hr by kinomescan assay relative to control; outline: as §2
Sequence of NUAK family SNF1-like kinase 2 (Homo sapiens) (Q9H093 whole entry, the tested form may be a part): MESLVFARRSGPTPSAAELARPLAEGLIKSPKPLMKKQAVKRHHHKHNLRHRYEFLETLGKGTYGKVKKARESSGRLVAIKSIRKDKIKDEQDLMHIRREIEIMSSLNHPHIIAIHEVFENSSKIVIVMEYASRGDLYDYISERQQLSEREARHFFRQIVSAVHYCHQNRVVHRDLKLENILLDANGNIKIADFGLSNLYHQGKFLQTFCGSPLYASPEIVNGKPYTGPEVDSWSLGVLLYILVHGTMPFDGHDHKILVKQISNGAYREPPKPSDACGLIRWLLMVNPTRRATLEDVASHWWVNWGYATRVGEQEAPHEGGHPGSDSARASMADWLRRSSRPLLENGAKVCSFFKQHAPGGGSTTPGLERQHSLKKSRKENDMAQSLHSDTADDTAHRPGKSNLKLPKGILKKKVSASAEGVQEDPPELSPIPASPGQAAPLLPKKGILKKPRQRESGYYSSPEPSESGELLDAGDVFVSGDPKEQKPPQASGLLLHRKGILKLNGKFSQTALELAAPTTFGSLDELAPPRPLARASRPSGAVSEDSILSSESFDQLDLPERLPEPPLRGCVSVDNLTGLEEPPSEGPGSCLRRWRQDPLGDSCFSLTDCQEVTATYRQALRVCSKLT

[19] = target: 1-phosphatidylinositol 3-phosphate 5-kinase (Homo sapiens) (UniProt Q9Y2I7); test: Inhibition of biotinylated ligand binding to wild-type human partial length PIKFYVE (F1512 to C2098 residues) expressed in mammalian expression system at 50 nM measured after 1 hr by kinomescan assay relative to control
[20] = target: Serine/threonine-protein kinase RIO3 (Homo sapiens) (UniProt O14730); test: Inhibition of biotinylated ligand binding to wild-type human full length RIOK3 (M1 to E519 residues) expressed in bacterial expression system assessed at 50 nM measured after 1 hr by kinomescan assay relative to control; outline: as §1
[21] = target: High affinity nerve growth factor receptor (Homo sapiens) (UniProt P04629); test: Inhibition of biotinylated ligand binding to wild-type human partial length TRKA (G475 to G790 residues) expressed in mammalian expression system at 50 nM measured after 1 hr by kinomescan assay relative to control; outline: as §2
[22] = target: BMP-2-inducible protein kinase (Homo sapiens) (UniProt Q9NSY1); test: Inhibition of biotinylated ligand binding to wild-type human partial length BIKE (S34 to N329 residues) expressed in bacterial expression system at 50 nM measured after 1 hr by kinomescan assay relative to control; outline: as §1
[23] = target: cAMP-dependent protein kinase catalytic subunit beta (Homo sapiens) (UniProt P22694); test: Inhibition of biotinylated ligand binding to wild-type human full length PKAC-beta (M1 to F351 residues) expressed in bacterial expression system at 50 nM measured after 1 hr by kinomescan assay relative to control
[24] = target: Cyclin-dependent kinase 7 (Homo sapiens) (UniProt P50613); test: Inhibition of biotinylated ligand binding to wild-type human full length CDK7 (M1 to L344 residues) expressed in mammalian expression system at 50 nM measured after 1 hr by kinomescan assay relative to control; outline: as §2
Sequence of Cyclin-dependent kinase 7 (Homo sapiens) (P50613 whole entry, the tested form may be a part): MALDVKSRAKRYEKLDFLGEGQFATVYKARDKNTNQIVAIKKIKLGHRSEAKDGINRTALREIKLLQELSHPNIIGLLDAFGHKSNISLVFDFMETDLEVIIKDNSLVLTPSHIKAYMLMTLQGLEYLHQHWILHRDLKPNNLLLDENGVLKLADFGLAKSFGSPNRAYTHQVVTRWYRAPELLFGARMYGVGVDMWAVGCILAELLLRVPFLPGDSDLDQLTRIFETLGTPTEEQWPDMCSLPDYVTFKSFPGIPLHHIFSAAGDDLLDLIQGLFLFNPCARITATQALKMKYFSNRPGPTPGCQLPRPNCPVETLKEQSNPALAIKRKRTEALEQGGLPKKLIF

CN(C)[C@@H]1CC[C@@]2(C)[C@@H](CC[C@@H]3[C@@H]2CC[C@]2(C)C(c4cccc5cnccc45)=CC[C@@H]32)C1
selectivity ratio [1]: 3 to 4 | inhibition [2]: > 80% | selectivity ratio [3]: 3 to 4 | selectivity ratio [4]: 3 to 4 | inhibition [5]: > 80% | inhibition [6]: > 80% | inhibition [7]: > 80% | inhibition [8]: > 80% | inhibition [9]: > 80% | inhibition [10]: > 80% | inhibition [11]: > 80% | selectivity ratio [12]: 3 to 4 | inhibition [13]: > 80% | EC50 [14]: 5.4 µM | EC50 [15]: 5.9 µM | inhibition [16]: > 80% | inhibition [17]: > 80% | inhibition [18]: > 80% | inhibition [19]: > 80% | inhibition [20]: > 80% | inhibition [21]: > 80% | inhibition [22]: > 80% | inhibition [23]: > 80% | inhibition [24]: > 80%
